Test [1] addresses T1, GABA-A receptor; anion channel (Bos taurus) (UniProt P10063+P08220+P20237+P08219+P10064+P22300). Nature of the test: GABA ratio (where GABA ratio = IC50 (compound) / IC50 (compound + 10 uM GABA)). Type of test: protein-complex assay. The method, boiled down:
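Ratio of IC50 for [3H]flunitrazepam displacement measured without GABA to IC50 measured with 10 μM GABA. Used as a rough in vitro gauge of intrinsic activity. Five independent experiments.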

A short description of test [2]: Binding affinity at bovine Benzodiazepine receptor by [3H]flunitrazepam displacement. Put shortly: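 [3H]flunitrazepam displacement; IC50 from log-probit plots, converted to Ki. Run for compounds giving enough inhibition in a 10 μM screen.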
Test [3] concerns the target T1, GABA-A receptor; anion channel (Bos taurus). Nature of the test: Inhibition of [3H]flunitrazepam binding to GABA-A benzodiazepine receptor of bovine brain membranes at 10e-5 M. It is filed as cell membranes. Put shortly:
(§1)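 Percent inhibition of [3H]flunitrazepam binding, with test compound at 10 μM. Ethanol used as solvent in one case.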

For test [4] the target is unchanged. Nature of the test: Percentage inhibition of [3H]flunitrazepam binding to GABA-A benzodiazepine receptor of bovine brain membranes. Type of test: cell membranes. The note with it: concentration not given here. Put shortly: as §1
Test [5] shares this target. Kind of test: inhibition of [3H]flunitrazepam binding to GABA-A benzodiazepine receptor of bovine brain membranes. It is filed as cell membranes. The note with it: concentration not given here.

The Ki is a dissociation constant, usually derived from enzyme kinetics or from competition with a known ligand. Lower therefore signals higher affinity. Take `O=c1oc2ccc(Cl)cc2c2nc(-c3cccs3)nn12`: the GR in test [1] came out at 0.8. This compound also gave an inhibitory constant (Ki) in test [2] of 0.1 µM.

Consider `O=c1oc2ccccc2c2nc(-c3ccco3)nn12`, for which, in test [1], the GR came to 0.84. For the same compound, the affinity in test [2], expressed as Ki, was 0.0279 µM.

With `CCOC(=O)c1nc2c3cc(Cl)ccc3oc(=O)n2n1`, in test [1], the GR stood at 1.2. In test [2], the Ki was found to be 0.125 µM.

For the compound `COc1ccc(-c2nc3c4cc(Cl)ccc4oc(=O)n3n2)cc1`, in test [1], the GR worked out at 0.5. Affinity in test [2] was put at a Ki of 0.0728 µM.

Regarding `O=c1oc2ccccc2c2nc(-c3cccs3)nn12`, the GR in test [1] worked out at 0.98. This compound gave an inhibitory constant (Ki) in test [2] of 0.0321 µM.

Regarding `O=c1oc2ccc(Cl)cc2c2nc(-c3ccsc3)nn12`, the GR in test [1] amounted to 1.02. In test [2], affinity was put at a Ki of 0.211 µM.

`COc1ccc(-c2nc3c4ccccc4oc(=O)n3n2)cc1`: the GR in test [1] amounted to 1.31. The inhibitory constant (Ki) in test [2] was 0.3 µM.

Regarding `O=c1oc2ccc(Cl)cc2c2nc(-c3ccoc3)nn12`, in test [1], the GR amounted to 0.8. The Ki in test [2] is 0.105 µM.

Consider `O=c1oc2ccccc2c2nc(-c3ccccc3F)nn12`, for which the GR in test [1] turned out to be 0.95. The compound also returned an inhibitory constant (Ki) in test [2] of 0.0153 µM.

A word on the inhibition: it is the percentage by which the read-out fell short of the control. A low value points to a response near the control. The compound `COc1ccc2c(c1)oc(=O)n1nc(-c3ccccc3F)nc21` displayed an inhibition in test [3] of 45%.

In the case of `O=c1oc2ccccc2c2nc(-c3ccccc3)nn12`, the GR in test [1] amounted to 0.98. The affinity in test [2] corresponds to a Ki of 0.132 µM.

As to `CCOC(=O)c1nc2c3ccccc3oc(=O)n2n1`, the GR in test [1] stood at 0.81. In addition, the inhibition constant Ki in test [2] was 0.12 µM.

Turning to `O=c1oc2ccc(Cl)cc2c2nc(-c3ccccc3F)nn12`, the GR in test [1] was determined as 0.9. Further, in test [2], affinity was put at a Ki of 0.0052 µM.

For the compound `O=c1oc2ccccc2c2nc(-c3ccc(Cl)cc3)nn12`, the inhibition in test [4] turned out to be 0%.

`O=c1oc2ccc(Cl)cc2c2nc(-c3ccco3)nn12`: the GR in test [1] was 0.9. In test [2], this compound had a Ki of 0.0623 µM.

In the case of `O=c1oc2ccc(Cl)cc2c2nc(-c3ccccc3)nn12`, the GR in test [1] was determined as 0.78. Further, the affinity in test [2] corresponds to a Ki of 0.568 µM.

In test [5], `O=c1oc2cc(Cl)ccc2c2nc(-c3ccccc3F)nn12` displayed an inhibition of 47%.

In test [5], `O=c1oc2ccc(Cl)cc2c2nc(-c3ccc(Cl)cc3)nn12` displayed an inhibition of 3%.

`O=c1oc2ccc(Cl)cc2c2nc(-c3cccc(F)c3F)nn12`: in test [1], the GR turned out to be 1.11. Also, the affinity in test [2] corresponds to a Ki of 0.0118 µM.

`O=c1oc2ccc(Cl)cc2c2nc(-c3c(F)cccc3F)nn12`: the GR in test [1] came to 0.76. In addition, the Ki in test [2] amounted to 0.0422 µM.

On to `Cc1ccc2oc(=O)n3nc(-c4ccccc4F)nc3c2c1`, for which the GR in test [1] stood at 0.84. In test [2], the inhibition constant Ki stood at 0.0448 µM.

On to `COc1ccc2oc(=O)n3nc(-c4ccccc4F)nc3c2c1`, for which the GR in test [1] stood at 1.13. The compound further came in with a Ki in test [2] of 0.0437 µM.

(Values after ChEMBL document CHEMBL1128400, “Synthesis of some 2-aryl-1,2,4-triazolo[1,5-c][1,3]benzoxazin-5-ones as tools to define the essential pharmacophoric descriptors of a benzodiazepine receptor ligand” (J Med Chem, 1995).)
